Measured values as given in ChEMBL document CHEMBL4619773, “Chemoreactive-Inspired Discovery of Influenza A Virus Dual Inhibitor to Block Hemagglutinin-Mediated Adsorption and Membrane Fusion” (J Med Chem, 2020).
Active and inactive are the calls of the source. The rule behind the calls is not given here.

Key:
[1] = AUC (0 to t) in mouse at 5 mg/kg, po administered as single dose; format: ADME, organism-based; conditions: in vivo
Procedure, shortened: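 Male Kunming mice (20-25 g) and male Sprague Dawley rats (180-220 g) were fasted 12 h before dosing. Oral dosing was by gavage as a suspension in 0.5% sodium carboxymethyl cellulose; iv dosing was via tail vein in PEG400. Serial plasma samples were taken to 24 h, protein-precipitated with acetonitrile plus N-CH3 internal standard, and quantified by LC-MS/MS (n=3). Bioavailability = AUCoral/AUCiv.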

Influenza A virus = assay: Antiviral activity against luciferase tagged Influenza A virus H5N1 pseudovirus infected in MDCK cells assessed as reduction in virus infection at 50 ug/ml using compound pre-treated virus for infection and measured after 48 hrs by luciferase reporter gene assay; format: functional, organism-based
Procedure, shortened: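 MDCK cells infected with luciferase-expressing H5N1 HA/NA pseudotyped HIV-based virus were treated with compound under four different treatment regimens. Infection was quantified by firefly luciferase glow assay.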

## CC(=O)c1cc(C)c(O)c(Cc2[nH]c3ccccc3c2Cc2c(O)c(C)cc(C(C)=O)c2O)c1O
[1]
  AUC(0-t): 152 ng·h/mL
Influenza A virus
  inhibition: Active
